Measurements as given in paper PMC9321909 (British Journal of Haematology, 2022).
Entries after “also recorded” stand apart in the source; their conditions may differ.

Assay: Safety: treatment-emergent adverse events, NCI CTCAE v4.03
Type: in vivo, human (Chinese patients)
Outline: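 Patients took oral test compound at 320 mg QD or 160 mg BID until progression or unacceptable toxicity. AEs were graded per NCI CTCAE v4.03, and treatment-emergent AEs were summarized. AEs of special interest included haemorrhage, atrial fibrillation/flutter, hypertension, second primary malignancies, tumour lysis syndrome, infections and cytopenias. Percentages use patients receiving ≥1 dose as the denominator.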

C=CC(=O)N1CCC([C@@H]2CCNc3c(C(N)=O)c(-c4ccc(Oc5ccccc5)cc4)nn32)CC1 [zanubrutinib]
Anaemia, TEAE any grade (160 mg BID (n = 34)): 12 (35.3) n (%) | Anaemia, grade ≥ 3 TEAE (160 mg BID (n = 34)): 4 (11.8) n (%) | Atrial fibrillation/flutter, any grade TEAE of special interest (160 mg BID (n = 34)): 0 (0.0) n (%) | Cough, TEAE any grade (160 mg BID (n = 34)): 5 (14.7) n (%) | Cytopenias: Anaemia, any grade TEAE of special interest (160 mg BID (n = 34)): 14 (41.2) n (%) | Cytopenias: Neutropenia, any grade TEAE of special interest (160 mg BID (n = 34)): 18 (52.9) n (%) | Cytopenias: Thrombocytopenia, any grade TEAE of special interest (160 mg BID (n = 34)): 9 (26.5) n (%) | Haemorrhage, any grade TEAE of special interest (160 mg BID (n = 34)): 11 (32.4) n (%) | Hematuria, TEAE any grade (160 mg BID (n = 34)): 6 (17.6) n (%) | Hypertension, any grade TEAE of special interest (160 mg BID (n = 34)): 0 (0.0) n (%) | Hyperuricemia, TEAE any grade (160 mg BID (n = 34)): 6 (17.6) n (%) | Infections, any grade TEAE of special interest (160 mg BID (n = 34)): 19 (55.9) n (%) | Major haemorrhage, any grade TEAE of special interest (160 mg BID (n = 34)): 1 (2.9) n (%) | Neutropenia, grade ≥ 3 TEAE (160 mg BID (n = 34)): 4 (11.8) n (%) | Neutrophil count decreased, TEAE any grade (160 mg BID (n = 34)): 17 (50.0) n (%) | Neutrophil count decreased, grade ≥ 3 TEAE (160 mg BID (n = 34)): 6 (17.6) n (%) | Patients with ≥1 TEAE of special interest, any grade (160 mg BID (n = 34)): 30 (88.2) n (%) | Patients with ≥1 any‐grade TEAE (160 mg BID (n = 34)): 33 (97.1) n (%) | Patients with ≥1 grade 3 or higher TEAE (160 mg BID (n = 34)): 18 (52.9) n (%) | Platelet count decreased, TEAE any grade (160 mg BID (n = 34)): 8 (23.5) n (%) | Platelet count decreased, grade ≥ 3 TEAE (160 mg BID (n = 34)): 1 (2.9) n (%) | Pneumonia, TEAE any grade (160 mg BID (n = 34)): 6 (17.6) n (%) | Pneumonia, grade ≥ 3 TEAE (160 mg BID (n = 34)): 3 (8.8) n (%) | Rash, TEAE any grade (160 mg BID (n = 34)): 8 (23.5) n (%) | Second primary malignancies, any grade TEAE of special interest (160 mg BID (n = 34)): 0 (0.0) n (%) | Thrombocytopenia, grade ≥ 3 TEAE (160 mg BID (n = 34)): 1 (2.9) n (%) | Tumour lysis syndrome, any grade TEAE of special interest (160 mg BID (n = 34)): 0 (0.0) n (%) | Upper respiratory tract infection, TEAE any grade (160 mg BID (n = 34)): 10 (29.4) n (%) | Upper respiratory tract infection, grade ≥ 3 TEAE (160 mg BID (n = 34)): 2 (5.9) n (%) | Weight increased, TEAE any grade (160 mg BID (n = 34)): 5 (14.7) n (%) | White blood cell count decreased, TEAE any grade (160 mg BID (n = 34)): 11 (32.4) n (%) | White blood cell count decreased, grade ≥ 3 TEAE (160 mg BID (n = 34)): 1 (2.9) n (%) | White blood cell count increased, grade ≥ 3 TEAE (160 mg BID (n = 34)): 2 (5.9) n (%) | Anaemia, TEAE any grade (320 mg QD (n = 10)): 4 (40.0) n (%) | Anaemia, grade ≥ 3 TEAE (320 mg QD (n = 10)): 1 (10.0) n (%) | Atrial fibrillation/flutter, any grade TEAE of special interest (320 mg QD (n = 10)): 0 (0.0) n (%) | Cough, TEAE any grade (320 mg QD (n = 10)): 3 (30.0) n (%) | Cytopenias: Anaemia, any grade TEAE of special interest (320 mg QD (n = 10)): 4 (40.0) n (%) | Cytopenias: Neutropenia, any grade TEAE of special interest (320 mg QD (n = 10)): 7 (70.0) n (%) | Cytopenias: Thrombocytopenia, any grade TEAE of special interest (320 mg QD (n = 10)): 3 (30.0) n (%) | Haemorrhage, any grade TEAE of special interest (320 mg QD (n = 10)): 4 (40.0) n (%) | Hematuria, TEAE any grade (320 mg QD (n = 10)): 3 (30.0) n (%) | Hypertension, any grade TEAE of special interest (320 mg QD (n = 10)): 1 (10.0) n (%) | Hyperuricemia, TEAE any grade (320 mg QD (n = 10)): 3 (30.0) n (%) | Infections, any grade TEAE of special interest (320 mg QD (n = 10)): 7 (70.0) n (%) | Major haemorrhage, any grade TEAE of special interest (320 mg QD (n = 10)): 0 (0.0) n (%) | Neutropenia, grade ≥ 3 TEAE (320 mg QD (n = 10)): 0 (0.0) n (%) | Neutrophil count decreased, TEAE any grade (320 mg QD (n = 10)): 7 (70.0) n (%) | Neutrophil count decreased, grade ≥ 3 TEAE (320 mg QD (n = 10)): 5 (50.0) n (%) | Patients with ≥1 TEAE of special interest, any grade (320 mg QD (n = 10)): 10 (100.0) n (%) | Patients with ≥1 any‐grade TEAE (320 mg QD (n = 10)): 10 (100.0) n (%) | Patients with ≥1 grade 3 or higher TEAE (320 mg QD (n = 10)): 6 (60.0) n (%) | Platelet count decreased, TEAE any grade (320 mg QD (n = 10)): 2 (20.0) n (%) | Platelet count decreased, grade ≥ 3 TEAE (320 mg QD (n = 10)): 1 (10.0) n (%) | Pneumonia, TEAE any grade (320 mg QD (n = 10)): 3 (30.0) n (%) | Pneumonia, grade ≥ 3 TEAE (320 mg QD (n = 10)): 0 (0.0) n (%) | Rash, TEAE any grade (320 mg QD (n = 10)): 2 (20.0) n (%) | Second primary malignancies, any grade TEAE of special interest (320 mg QD (n = 10)): 0 (0.0) n (%) | Thrombocytopenia, grade ≥ 3 TEAE (320 mg QD (n = 10)): 1 (10.0) n (%) | Tumour lysis syndrome, any grade TEAE of special interest (320 mg QD (n = 10)): 0 (0.0) n (%) | Upper respiratory tract infection, TEAE any grade (320 mg QD (n = 10)): 5 (50.0) n (%) | Upper respiratory tract infection, grade ≥ 3 TEAE (320 mg QD (n = 10)): 2 (20.0) n (%) | Weight increased, TEAE any grade (320 mg QD (n = 10)): 3 (30.0) n (%) | White blood cell count decreased, TEAE any grade (320 mg QD (n = 10)): 3 (30.0) n (%) | White blood cell count decreased, grade ≥ 3 TEAE (320 mg QD (n = 10)): 1 (10.0) n (%) | White blood cell count increased, grade ≥ 3 TEAE (320 mg QD (n = 10)): 1 (10.0) n (%) | Anaemia, TEAE any grade (Total (N = 44)): 16 (36.4) n (%) | Anaemia, grade ≥ 3 TEAE (Total (N = 44)): 5 (11.4) n (%) | Atrial fibrillation/flutter, any grade TEAE of special interest (Total (N = 44)): 0 (0.0) n (%) | Cough, TEAE any grade (Total (N = 44)): 8 (18.2) n (%) | Cytopenias: Anaemia, any grade TEAE of special interest (Total (N = 44)): 18 (40.9) n (%) | Cytopenias: Neutropenia, any grade TEAE of special interest (Total (N = 44)): 25 (56.8) n (%) | Cytopenias: Thrombocytopenia, any grade TEAE of special interest (Total (N = 44)): 12 (27.3) n (%) | Haemorrhage, any grade TEAE of special interest (Total (N = 44)): 15 (34.1) n (%) | Hematuria, TEAE any grade (Total (N = 44)): 9 (20.5) n (%) | Hypertension, any grade TEAE of special interest (Total (N = 44)): 1 (2.3) n (%) | Hyperuricemia, TEAE any grade (Total (N = 44)): 9 (20.5) n (%) | Infections, any grade TEAE of special interest (Total (N = 44)): 26 (59.1) n (%) | Major haemorrhage, any grade TEAE of special interest (Total (N = 44)): 1 (2.3) n (%) | Neutropenia, grade ≥ 3 TEAE (Total (N = 44)): 4 (9.1) n (%) | Neutrophil count decreased, TEAE any grade (Total (N = 44)): 24 (54.5) n (%) | Neutrophil count decreased, grade ≥ 3 TEAE (Total (N = 44)): 11 (25.0) n (%) | Patients with ≥1 TEAE of special interest, any grade (Total (N = 44)): 40 (90.9) n (%) | Patients with ≥1 any‐grade TEAE (Total (N = 44)): 43 (97.7) n (%) | Patients with ≥1 grade 3 or higher TEAE (Total (N = 44)): 24 (54.5) n (%) | Platelet count decreased, TEAE any grade (Total (N = 44)): 10 (22.7) n (%) | Platelet count decreased, grade ≥ 3 TEAE (Total (N = 44)): 2 (4.5) n (%) | Pneumonia, TEAE any grade (Total (N = 44)): 9 (20.5) n (%) | Pneumonia, grade ≥ 3 TEAE (Total (N = 44)): 3 (6.8) n (%) | Rash, TEAE any grade (Total (N = 44)): 10 (22.7) n (%) | Second primary malignancies, any grade TEAE of special interest (Total (N = 44)): 0 (0.0) n (%) | Thrombocytopenia, grade ≥ 3 TEAE (Total (N = 44)): 2 (4.5) n (%) | Tumour lysis syndrome, any grade TEAE of special interest (Total (N = 44)): 0 (0.0) n (%) | Upper respiratory tract infection, TEAE any grade (Total (N = 44)): 15 (34.1) n (%) | Upper respiratory tract infection, grade ≥ 3 TEAE (Total (N = 44)): 4 (9.1) n (%) | Weight increased, TEAE any grade (Total (N = 44)): 8 (18.2) n (%) | White blood cell count decreased, TEAE any grade (Total (N = 44)): 14 (31.8) n (%) | White blood cell count decreased, grade ≥ 3 TEAE (Total (N = 44)): 2 (4.5) n (%) | White blood cell count increased, grade ≥ 3 TEAE (Total (N = 44)): 3 (6.8) n (%) | AEs leading to dose reduction (all 44 patients): no AEs leading to dose reduction | neutrophil count decreased, most common adverse event (any grade) (all 44 patients): 54.5% | neutrophil count decreased, most common grade 3 or higher AE (all 44 patients): 25.0% | patients with AEs leading to dose interruption (all 44 patients): 18.2% | patients with AEs leading to treatment discontinuation (all 44 patients): 4.5% | reports of second primary malignancies, tumour lysis syndrome, atrial fibrillation/flutter (all 44 patients): no reports | grade of haemorrhagic events (all events except one non‐serious grade 3 purpura): grade 1–2; also recorded: grade 1 or 2 | dose‐limiting toxicity (DLT) events (part I, 160 mg BID and 320 mg QD): No DLT events
